# ChEMBL document CHEMBL4145441, “Discovery of N-(5-((5-chloro-4-((2-(isopropylsulfonyl)phenyl)amino)pyrimidin-2-yl)amino)-4-methoxy-2-(4-methyl-1,4-diazepan-1-yl)phenyl)acrylamide (CHMFL-ALK/EGFR-050) as a potent ALK/EGFR dual kinase inhibitor capable of overcoming a variety of ALK/EGFR associated drug resistant mutants in NSCLC” (Eur J Med Chem, 2017)
# The source made the active and inactive calls. The rule behind the calls is not given here.
# Key:
# Homo sapiens [1] = organism: Homo sapiens; experiment: Selectivity index, ratio of IC50 for recombinant human GST-tagged EGFR L858R mutant to IC50 for recombinant human GST-tagged EGFR L858R/T790M mutant
# NCI-H1975 [2] = experiment: Induction of apoptosis in human NCI-H1975 cells assessed as increase in cleaved PARP expression level at 300 nM to 1 uM after 24 hrs by Western blot method; type: functional, cell-based
# NCI-H1355 = experiment: Antiproliferative activity against human NCI-H1355 cells harboring wild-type EGFR after 72 hrs by CellTiter-Glo assay; type: functional; settings: NCI-H1355, 72 h
# [3] = Cmax in Sprague-Dawley rat at 10 mg/kg, po; type: ADME, organism-based; parameters: dose 10 mg/kg, route oral; settings: in vivo
# In short: (§1)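 Rats dosed once intravenously at 1 mg/kg or orally at 10 mg/kg. Plasma exposure parameters derived: AUC0-t, AUC0-∞, MRT(0-t), Cmax, Tmax, T1/2 and oral bioavailability (F%). Values reported as mean ± spread.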
# Homo sapiens [4] = organism: Homo sapiens; experiment: Selectivity index, ratio of IC50 for recombinant human wild-type His-tagged EGFR to IC50 for recombinant human GST-tagged EGFR L858R/T790M mutant
# [5] = MRT (0 to t) in Sprague-Dawley rat at 10 mg/kg, po; type: ADME, organism-based; settings: in vivo
# In short: (§2)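 Pharmacokinetics in rats given a single dose either intravenously at 1 mg/kg or orally at 10 mg/kg. Plasma parameters derived include AUC0-t, AUC0-∞, MRT(0-t), Cmax, Tmax, T1/2 and oral F (%).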
# NCI-H3122 [6] = experiment: Antitumor activity against human NCI-H3122 cells xenografted in nu/nu mouse assessed as tumor growth inhibition at 40 mg/kg, po qd administered for 28 days; type: functional; settings: 672 h, read-out: TGI
# NCI-H1975 [7] = experiment: Induction of apoptosis in human NCI-H1975 cells assessed as increase in cleaved caspase-3 expression level at 300 nM to 1 uM after 24 hrs by Western blot method; type: functional, cell-based
# [8] = MRT (0 to t) in Sprague-Dawley rat at 1 mg/kg, iv; type: ADME, organism-based; settings: in vivo; in short: as §2
# [9] = molecular target: ALK tyrosine kinase receptor (Homo sapiens, UniProt Q9UM73); experiment: Inhibition of recombinant human wild-type GST-tagged ALK expressed in Baculovirus expression system using Tyr 1 peptide as substrate after 1 hr by Z-LYTE assay
# ALK tyrosine kinase receptor (Homo sapiens, UniProt Q9UM73), sequence (Q9UM73 whole entry): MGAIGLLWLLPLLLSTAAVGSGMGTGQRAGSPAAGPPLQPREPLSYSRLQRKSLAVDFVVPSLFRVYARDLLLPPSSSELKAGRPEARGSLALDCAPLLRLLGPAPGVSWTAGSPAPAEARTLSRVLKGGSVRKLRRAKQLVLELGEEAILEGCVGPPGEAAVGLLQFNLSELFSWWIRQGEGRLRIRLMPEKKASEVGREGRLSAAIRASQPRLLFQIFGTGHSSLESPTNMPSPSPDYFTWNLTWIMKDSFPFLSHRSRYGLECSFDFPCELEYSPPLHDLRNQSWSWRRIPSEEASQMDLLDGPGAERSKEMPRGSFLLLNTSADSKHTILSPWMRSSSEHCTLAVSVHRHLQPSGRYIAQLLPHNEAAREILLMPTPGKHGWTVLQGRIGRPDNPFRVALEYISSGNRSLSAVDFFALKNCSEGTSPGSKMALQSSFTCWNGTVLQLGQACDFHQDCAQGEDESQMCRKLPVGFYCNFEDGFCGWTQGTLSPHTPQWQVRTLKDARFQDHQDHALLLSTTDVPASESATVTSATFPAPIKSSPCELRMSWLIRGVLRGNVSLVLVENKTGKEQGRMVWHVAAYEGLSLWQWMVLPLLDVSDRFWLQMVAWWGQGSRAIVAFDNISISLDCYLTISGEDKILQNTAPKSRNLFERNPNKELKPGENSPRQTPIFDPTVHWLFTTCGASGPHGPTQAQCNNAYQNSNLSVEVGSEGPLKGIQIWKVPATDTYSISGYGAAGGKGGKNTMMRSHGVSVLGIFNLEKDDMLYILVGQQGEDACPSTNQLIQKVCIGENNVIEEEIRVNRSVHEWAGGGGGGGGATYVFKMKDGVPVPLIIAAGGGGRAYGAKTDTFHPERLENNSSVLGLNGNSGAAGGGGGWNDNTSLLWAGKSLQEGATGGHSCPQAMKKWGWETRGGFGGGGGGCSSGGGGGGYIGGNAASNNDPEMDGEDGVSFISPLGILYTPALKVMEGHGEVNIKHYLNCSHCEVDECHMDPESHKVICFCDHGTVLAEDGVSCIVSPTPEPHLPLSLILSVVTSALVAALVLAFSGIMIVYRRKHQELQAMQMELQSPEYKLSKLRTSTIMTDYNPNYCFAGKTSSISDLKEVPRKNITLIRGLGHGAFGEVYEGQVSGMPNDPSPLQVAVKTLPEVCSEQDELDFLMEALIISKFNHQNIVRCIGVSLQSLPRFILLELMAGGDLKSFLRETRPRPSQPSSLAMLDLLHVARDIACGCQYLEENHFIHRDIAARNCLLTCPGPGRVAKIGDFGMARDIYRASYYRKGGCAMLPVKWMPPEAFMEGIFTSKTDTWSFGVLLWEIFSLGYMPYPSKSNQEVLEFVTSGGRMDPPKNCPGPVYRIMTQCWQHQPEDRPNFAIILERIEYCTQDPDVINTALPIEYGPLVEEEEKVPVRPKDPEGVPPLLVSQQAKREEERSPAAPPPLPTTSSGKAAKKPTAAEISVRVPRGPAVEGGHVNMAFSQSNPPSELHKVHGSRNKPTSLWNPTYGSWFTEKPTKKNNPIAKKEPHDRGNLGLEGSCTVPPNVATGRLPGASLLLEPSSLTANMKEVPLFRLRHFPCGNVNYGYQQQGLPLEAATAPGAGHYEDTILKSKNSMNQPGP
# NCI-H3255 = experiment: Antiproliferative activity against human H3255 cells harboring EGFR L858R mutant after 72 hrs by CellTiter-Glo assay; type: functional; settings: NCI-H3255, 72 h
# Homo sapiens [10] = organism: Homo sapiens; experiment: Selectivity ratio of GI50 for inhibition of TEL-fused EGFR C797S mutant (unknown origin) expressed in mouse BAF3 cells assessed as decrease in cell proliferation to GI50 for TEL-fused EGFR (unknown origin) expressed in mouse BAF3 cells assessed as decrease in cell proliferation; type: cell-based
# [11] = Antiproliferative activity against CHO cells after 72 hrs by CellTiter-Glo assay; type: cell-based, Cricetulus griseus; settings: chinese hamster
# [12] = AUC (0 to infinity) in Sprague-Dawley rat at 1 mg/kg, iv; type: ADME, organism-based; parameters: dose 1 mg/kg, route intravenous, time infinity; settings: in vivo; in short: as §1
# [13] = molecular target: T1, Epidermal growth factor receptor (Homo sapiens, UniProt P00533); experiment: Inhibition of EGFR in human A549 cells assessed as reduction in EGF-induced ERK phosphorylation at Thr202/Tyr204 residues up to 3 uM after 4 hrs by immunoblotting method; type: cell-based
# T1 sequence (P00533 whole entry): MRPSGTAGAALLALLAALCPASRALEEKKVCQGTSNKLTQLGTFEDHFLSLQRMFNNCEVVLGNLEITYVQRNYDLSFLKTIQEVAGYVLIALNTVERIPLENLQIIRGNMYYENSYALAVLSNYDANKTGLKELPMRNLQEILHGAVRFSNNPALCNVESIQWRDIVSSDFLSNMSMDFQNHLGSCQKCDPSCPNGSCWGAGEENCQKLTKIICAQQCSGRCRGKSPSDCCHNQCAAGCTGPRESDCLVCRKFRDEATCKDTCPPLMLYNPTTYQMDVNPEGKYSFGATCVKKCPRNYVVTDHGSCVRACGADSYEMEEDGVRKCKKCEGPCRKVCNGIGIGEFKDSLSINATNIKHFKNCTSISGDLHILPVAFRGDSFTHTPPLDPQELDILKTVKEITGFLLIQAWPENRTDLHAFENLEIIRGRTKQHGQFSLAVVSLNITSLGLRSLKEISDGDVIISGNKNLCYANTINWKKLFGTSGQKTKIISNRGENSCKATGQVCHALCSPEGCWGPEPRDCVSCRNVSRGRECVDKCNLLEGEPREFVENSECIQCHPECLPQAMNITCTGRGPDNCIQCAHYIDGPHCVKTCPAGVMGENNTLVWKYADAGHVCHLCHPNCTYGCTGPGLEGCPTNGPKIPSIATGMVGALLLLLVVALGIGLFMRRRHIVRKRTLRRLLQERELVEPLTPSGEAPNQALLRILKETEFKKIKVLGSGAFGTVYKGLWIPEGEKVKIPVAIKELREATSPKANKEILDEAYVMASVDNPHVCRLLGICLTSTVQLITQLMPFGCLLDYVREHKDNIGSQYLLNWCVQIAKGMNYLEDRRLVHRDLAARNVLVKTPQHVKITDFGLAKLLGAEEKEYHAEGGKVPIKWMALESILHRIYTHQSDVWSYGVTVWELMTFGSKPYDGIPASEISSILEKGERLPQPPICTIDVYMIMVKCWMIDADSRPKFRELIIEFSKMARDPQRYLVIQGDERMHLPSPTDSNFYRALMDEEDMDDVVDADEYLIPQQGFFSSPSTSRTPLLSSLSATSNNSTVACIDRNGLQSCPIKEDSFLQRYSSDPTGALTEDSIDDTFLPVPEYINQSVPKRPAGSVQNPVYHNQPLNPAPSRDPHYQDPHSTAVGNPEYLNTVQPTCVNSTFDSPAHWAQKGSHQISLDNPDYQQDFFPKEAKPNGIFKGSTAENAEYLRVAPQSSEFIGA
# NCI-H3122 [14] = experiment: Antitumor activity against human NCI-H3122 cells xenografted in po dosed nu/nu mouse assessed as tumor growth inhibition administered for 28 days; type: functional, organism-based
# Mus musculus = experiment: Toxicity in nu/nu mouse xenografted with human NCI-H3122 cells assessed as change in body weight at 10 to 40 mg/kg, po qd administered for 28 days; type: organism-based; settings: in vivo, 672 h
# [15] = molecular target: T1, Epidermal growth factor receptor; experiment: Inhibition of recombinant human wild-type His-tagged EGFR expressed in mammalian expression system using Tyr 4 peptide as substrate after 1 hr in presence of ATP by Z-LYTE kinase assay
# [16] = molecular target: T1, Epidermal growth factor receptor; experiment: Inhibition of EGFR in human PC9 cells assessed as inhibition of ERK-1/2 phosphorylation at Thr202/Tyr204 residues at 30 nM after 4 hrs by immunoblotting method; type: cell-based
# NCI-H1975 [17] = experiment: Growth inhibition of human NCI-H1975 cells after 72 hrs by CellTiter-Glo assay; type: functional; settings: NCI-H1975, 72 h
# In short: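 Antiproliferative GI50 against H1975 and H3122 cells; each GI50 value obtained from triplicate testing.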
# [18] = molecular target: ALK tyrosine kinase receptor (Homo sapiens, UniProt Q9UM73, R1275Q); experiment: Inhibition of recombinant human N-terminal GST/His6-fused ALK R1275Q mutant expressed in Sf9 insect cells using Tyr 1 peptide as substrate after 1 hr by Z-LYTE assay
# PC-9 = experiment: Induction of apoptosis in human PC9 cells assessed as increase in cleaved caspase-3 expression level at 300 nM to 1 uM after 24 hrs by Western blot method; type: functional, cell-based
# [19] = molecular target: T1, Epidermal growth factor receptor; experiment: Inhibition of EGFR in human A549 cells assessed as reduction in EGF-induced 4EBP1 phosphorylation at Thr37/46 site up to 3 uM after 4 hrs by immunoblotting method; type: cell-based
# [20] = test system: Epidermal growth factor receptor (Homo sapiens), P00533 [L858R,T790M,C797S]; experiment: Inhibition of full length EGFR L858R/T790M/C797S mutant (unknown origin) expressed in mouse BAF3 cells assessed as decrease in cell proliferation after 72 hrs by CellTiter-Glo assay; type: cell-based
# Epidermal growth factor receptor (Homo sapiens), P00533 [L858R,T790M,C797S], sequence (P00533 whole entry T790M/C797S/L858R): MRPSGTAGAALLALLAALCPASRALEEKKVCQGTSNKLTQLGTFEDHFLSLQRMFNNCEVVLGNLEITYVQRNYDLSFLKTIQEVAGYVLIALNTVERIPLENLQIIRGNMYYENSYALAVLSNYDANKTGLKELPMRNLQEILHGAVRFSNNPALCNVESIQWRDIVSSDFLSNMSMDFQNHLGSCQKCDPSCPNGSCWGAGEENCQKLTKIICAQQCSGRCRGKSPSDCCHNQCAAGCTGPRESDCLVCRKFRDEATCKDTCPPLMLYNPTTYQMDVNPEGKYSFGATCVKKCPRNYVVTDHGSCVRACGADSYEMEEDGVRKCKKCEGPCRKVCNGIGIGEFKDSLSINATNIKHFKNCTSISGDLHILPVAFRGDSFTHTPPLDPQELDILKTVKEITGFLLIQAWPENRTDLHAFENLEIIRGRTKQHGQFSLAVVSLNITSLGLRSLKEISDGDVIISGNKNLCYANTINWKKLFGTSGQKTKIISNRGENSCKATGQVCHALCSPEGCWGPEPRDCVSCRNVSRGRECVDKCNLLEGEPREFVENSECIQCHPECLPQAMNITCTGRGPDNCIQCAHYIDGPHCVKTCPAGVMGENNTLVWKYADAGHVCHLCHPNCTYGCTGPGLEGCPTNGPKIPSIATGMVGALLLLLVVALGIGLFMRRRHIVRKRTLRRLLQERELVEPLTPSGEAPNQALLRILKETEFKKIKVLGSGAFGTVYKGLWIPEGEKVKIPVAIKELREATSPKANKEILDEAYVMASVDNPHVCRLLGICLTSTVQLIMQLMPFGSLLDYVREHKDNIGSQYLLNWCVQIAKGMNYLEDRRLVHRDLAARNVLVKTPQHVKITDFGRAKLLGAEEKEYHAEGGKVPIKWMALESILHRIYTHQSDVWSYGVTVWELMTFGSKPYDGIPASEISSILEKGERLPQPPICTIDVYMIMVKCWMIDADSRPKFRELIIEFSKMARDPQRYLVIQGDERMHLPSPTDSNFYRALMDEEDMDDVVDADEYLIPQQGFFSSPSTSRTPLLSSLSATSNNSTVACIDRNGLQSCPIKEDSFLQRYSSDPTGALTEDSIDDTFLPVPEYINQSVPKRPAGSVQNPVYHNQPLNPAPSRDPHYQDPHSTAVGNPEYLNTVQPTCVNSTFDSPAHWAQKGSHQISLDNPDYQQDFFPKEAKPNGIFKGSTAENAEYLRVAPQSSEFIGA
# NCI-H1975 [21] = experiment: Antitumor activity against human NCI-H1975 cells xenografted in po dosed nu/nu mouse assessed as tumor growth inhibition administered for 21 days
# NCI-H1975 [22] = experiment: Antitumor activity against human NCI-H1975 cells xenografted in po dosed nu/nu mouse assessed as decrease in cell proliferation administered for 21 days by Ki67 staining-based immunohistochemical analysis
compound,measurement,setting,value
C=CC(=O)Nc1cc(Nc2ncc(Cl)c(Nc3ccccc3S(=O)(=O)C(C)C)n2)c(OC)cc1N1CCCN(C)CC1,Ratio IC50,Homo sapiens [1],20 to 30
same,Activity,NCI-H1975 [2],Active
same,GI50,NCI-H1355,1400 nM
same,Cmax,[3],283 ng/mL
same,Ratio IC50,Homo sapiens [4],20 to 30
same,MRT last,[5],4.12 h
same,inhibition in vivo at 40 mg/kg,NCI-H3122 [6],78.4%
same,Activity,NCI-H1975 [7],Active
same,MRT last,[8],0.947 h
same,IC50,[9],9.8 nM
same,GI50,NCI-H3255,31 nM
same,RatioGI50,Homo sapiens [10],15
same,GI50 at 72 h,[11],1800 nM
same,AUC(0-inf),[12],720 ng·h/mL
same,inhibition,[13],inactive
same,TGI,NCI-H3122 [14],Dose-dependent effect
same,Activity,Mus musculus,Non-Toxic
same,IC50,[15],108 nM
same,inhibition,[16],Active
same,GI50,NCI-H1975 [17],15 nM
same,IC50,[18],0.82 nM
same,Activity,PC-9,Active
same,inhibition,[19],inactive
same,GI50,[20],1100 nM
same,TGI,NCI-H1975 [21],Dose-dependent effect
same,Activity,NCI-H1975 [22],Dose-dependent effect
